ChEMBL document CHEMBL3232902, “PMPA and PMEA prodrugs for the treatment of HIV infections and human papillomavirus (HPV) associated neoplasia and cancer” (Eur J Med Chem, 2014)

Columns and labels:
[1] = system: Human immunodeficiency virus 1; assay: Antiviral activity against Human immunodeficiency virus 1 3B infected in human CEM cells assessed as inhibition of virus-induced giant cell formation after 4 to 5 days by microscopic analysis; assay type: functional, organism-based, CCRF-CEM; settings: Human immunodeficiency virus 1, 3B, CCRF-CEM
In short: (§1)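 CEM cells (~3×10^5/mL) were infected with 100 CCID50/mL HIV-1 IIIB or HIV-2 ROD with compound dilutions. After 4–5 days at 37°C, syncytium formation was scored microscopically. EC50 is the concentration inhibiting giant cell formation by 50%.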

L1210 = assay: Cytostatic activity against mouse L1210 cells after 48 hrs by coulter counting analysis; assay type: functional, cell-based; settings: Mus musculus, L1210, 48 h
In short: (§2)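 (5-7.5)×10^4 cells/well were incubated with compound at 37°C, for 48 h (L1210) or 72 h (CEM, HeLa), then counted by Coulter counter. IC50 is the concentration inhibiting proliferation by 50%.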

Vaccinia virus = assay: Antiviral activity against Vaccinia virus Lederle infected in HEL cells assessed as inhibition of virus-induced cytopathicity; assay type: functional, organism-based; settings: Orthopoxvirus vaccinia
In short: (§3)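 Confluent HEL cell cultures were inoculated with 100 CCID50 of virus in the presence of varying compound concentrations. Cytopathicity or plaque formation was scored once untreated infected controls reached completion. EC50 is the concentration inhibiting virus-induced cytopathicity by 50%.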

HeLa [2] = assay: Cytostatic activity against human HeLa cells after 72 hrs by coulter counting analysis; assay type: functional, cell-based; settings: Homo sapiens, HeLa, 72 h; in short: as §2
Human alphaherpesvirus 2 = assay: Antiviral activity against Herpes simplex virus G infected in HEL cells assessed as inhibition of virus-induced cytopathicity; assay type: functional, organism-based, strain G; settings: Human alphaherpesvirus 2, strain G, HEL; in short: as §3
[3] = Cytotoxicity against human CEM cells; assay type: cell-based, CCRF-CEM; settings: CEM (CCRF-CEM) cells
CCRF-CEM = assay: Cytostatic activity against human CEM cells after 72 hrs by coulter counting analysis; assay type: functional, cell-based; settings: Homo sapiens, CCRF-CEM, 72 h; in short: as §2
[4] = system: Human immunodeficiency virus 2; assay: Antiviral activity against Human immunodeficiency virus type 2 ROD infected in human CEM cells assessed as inhibition of virus-induced giant cell formation after 4 to 5 days by microscopic analysis; assay type: functional, organism-based, ISOLATE ROD, CCRF-CEM; settings: Human immunodeficiency virus 2, ISOLATE ROD, CCRF-CEM; in short: as §1
Human alphaherpesvirus 1 [5] = assay: Antiviral activity against thymidine kinase-deficient acyclovir-resistant Herpes simplex virus KOS infected in HEL cells assessed as inhibition of virus-induced cytopathicity; assay type: functional, organism-based; settings: Human alphaherpesvirus 1, KOS; in short: as §3
Human alphaherpesvirus 1 [6] = assay: Antiviral activity against Herpes simplex virus KOS infected in HEL cells assessed as inhibition of virus-induced cytopathicity; assay type: functional, organism-based; settings: Human alphaherpesvirus 1, KOS, HEL; in short: as §3
[7] = Cytotoxicity against HEL cells assessed as change in cellular morphology by microscopic analysis; assay type: cell-based; settings: human, read-out: MIC
In short: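 Uninfected HEL monolayers were exposed to compound. Minimal cytotoxic concentration is the concentration causing microscopically visible alteration of cell morphology.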

[8] = Cytotoxicity against human MT2 cells
[9] = system: Human immunodeficiency virus 1; assay: microbe, parasite or virus in culture; settings: Human immunodeficiency virus 1, 3B, MT2
[10] = Antiproliferative activity against human C33A cells after 72 hrs by flow cytometric analysis; assay type: cell-based, C-33-A; settings: Homo sapiens, C-33-A, 72 h
In short: (§4)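 SiHa (HPV16+), HeLa (HPV18+) and C33A (HPV-) cervical carcinoma lines grown in DMEM with 10% FBS at 37°C, 5% CO2. Seeded 4×10^3 cells/well and left to adhere 24 h. Treated in triplicate with 1, 10 and 100 μM of compound formulated in ~1% DMSO/PBS pH 7.4.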

HeLa [11] = assay: Antiproliferative activity against human HeLa cells infected with HPV-18 after 72 hrs by flow cytometric analysis; assay type: functional, cell-based; settings: Homo sapiens, HeLa, 72 h; in short: as §4
SiHa = assay: Antiproliferative activity against human SiHa cells infected with HPV-16 after 72 hrs by flow cytometric analysis; assay type: functional, cell-based; in short: as §4

Row | Compound | EC50 [1] [nM] | IC50 (L1210) [nM] | EC50 (Vaccinia virus) [nM] | IC50 (HeLa [2]) [nM] | EC50 (Human alphaherpesvirus 2) [nM] | CC50 [3] [nM] | IC50 (CCRF-CEM) [nM] | EC50 [4] [nM] | EC50 (Human alphaherpesvirus 1 [5]) [nM] | EC50 (Human alphaherpesvirus 1 [6]) [nM] | MCC [7] [µM] | CC50 [8] [nM] | EC50 [9] [nM] | IC50 [10] [nM] | IC50 (HeLa [11]) [nM] | IC50 (SiHa) [nM]
1 | C[C@H](NP(=O)(COCCn1cnc2c(N)ncnc21)Oc1cccc2ccccc12)C(=O)OCc1ccccc1 (some centres not stated) | 30 | 41 | 9500 | 1600 | 8 | 120 | 120 | 50 | 700 | 20 | > 100 |  |  |  |  | 
2 | C[C@H](Cn1cnc2c(N)ncnc21)OCP(=O)(N[C@@H](C)C(=O)OCC(C)(C)C)Oc1ccccc1 (some centres not stated) | 18 | 4000 | 8000 | 8000 | 700 | 2300 | 2300 | 12 | 1000 | 1300 | > 100 |  |  |  |  | 
3 | CC(C)OC(=O)[C@H](C)N[P@](=O)(CO[C@H](C)Cn1cnc2c(N)ncnc21)Oc1ccccc1 [TENOFOVIR ALAFENAMIDE] |  |  |  |  |  |  |  |  |  |  |  | 40000 | 5 |  |  | 
4 | C[C@H](Cn1cnc2c(N)ncnc21)OCP(=O)(N[C@@H](C)C(=O)OCc1ccccc1)N[C@@H](C)C(=O)OCc1ccccc1 | 30 | 120000 | 20000 | > 500000 | 3000 | 6900 | > 500000 | 14 | 7000 | 10000 | > 100 |  |  |  |  | 
5 | C[C@H](NP(=O)(COCCn1cnc2c(N)ncnc21)Oc1ccccc1)C(=O)OCC(C)(C)C (some centres not stated) | 56 | 150 | 3700 | 2200 | 150 | 400 | 400 | 44 | 550 | 600 | > 100 |  |  |  |  | 
6 | C[C@H](Cn1cnc2c(N)ncnc21)OCP(=O)(N[C@@H](C)C(=O)OCC(C)(C)C)N[C@@H](C)C(=O)OCC(C)(C)C | 4 | 1500 | 6000 | 4000 | 700 | 1200 | 1200 | 2 | 2000 | 1500 | > 100 |  |  | 700 | 540 | 730
7 | C[C@H](Cn1cnc2c(N)ncnc21)OCP(=O)(N[C@@H](C)C(=O)OCC(C)(C)C)Oc1cccc2c1CCCC2 (some centres not stated) | 11 | 1300 | 10500 | 5300 | 1400 | 2000 | 2000 | 9 | 5500 | 1400 | > 100 |  |  |  |  | 
8 | C[C@H](Cn1cnc2c(N)ncnc21)OCP(=O)(O)O [TENOFOVIR ANHYDROUS] | 3900 | 11000 | > 100000 | 17000 | 122000 | > 500000 | 6900 | 3700 | 151000 | 105000 | > 100 |  |  |  |  | 
